From ChEMBL document CHEMBL2417474, “Synthesis, antiproliferative and anti-inflammatory activities of some novel 6-aryl-2-(p-(methanesulfonyl)phenyl)-4,5-dihydropyridazi-3(2H)-ones” (Eur J Med Chem, 2013)

Tests used:
Assay type in all cases: functional
Rattus norvegicus = experiment: Antiinflammatory activity in Wistar rat assessed as inhibition of carrageenan-induced paw edema at 0.05 mmol/kg, po administered 30 mins prior challenge measured after 3 hrs
How it was run: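 Wistar rats of either sex, 150–175 g, fasted 16 h, 6 per group. Dosed orally at 0.05 mmol/kg, suspended in 1% CMC in water (10 ml/kg). 30 min later, 0.1 ml of 1% carrageenan in saline injected subplantar into the left hind paw. Paw volume read by plethysmometer at 0, 3 and 5 h. % inhibition = (1 − Vt/Vc) × 100 against the vehicle group.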

MDA-MB-468 [1] = experiment: Growth inhibition of human MDA-MB-468 cells assessed as cell growth at 10 uM after 48 hrs by sulforhodamine B assay; settings: MDA-MB-468, 48 h, read-out: Activity
DU-145 [2] = experiment: Growth inhibition of human DU145 cells assessed as cell growth at 10 uM after 48 hrs by sulforhodamine B assay; settings: DU-145, 48 h, read-out: Activity
[3] = Growth inhibition of human NCI-ADR-RES cells assessed as cell growth at 10 uM after 48 hrs by sulforhodamine B assay; settings: read-out: Activity
OVCAR-3 = experiment: Growth inhibition of human OVCAR3 cells assessed as cell growth at 10 uM after 48 hrs by sulforhodamine B assay; settings: OVCAR-3, 48 h, read-out: Activity
Malme-3M = experiment: Growth inhibition of human MALME-3M cells assessed as cell growth at 10 uM after 48 hrs by sulforhodamine B assay; settings: read-out: Activity
SNB-75 = experiment: Growth inhibition of human SNB75 cells assessed as cell growth at 10 uM after 48 hrs by sulforhodamine B assay; settings: SNB-75, 48 h, read-out: Activity
KM12 = experiment: Growth inhibition of human KM12 cells assessed as cell growth at 10 uM after 48 hrs by sulforhodamine B assay; settings: KM12, 48 h, read-out: Activity
HT-29 = experiment: Growth inhibition of human HT-29 cells assessed as cell growth at 10 uM after 48 hrs by sulforhodamine B assay; settings: HT-29, 48 h, read-out: Activity
COLO 205 [4] = experiment: Growth inhibition of human COLO205 cells assessed as cell growth at 10 uM after 48 hrs by sulforhodamine B assay; settings: COLO 205, 48 h, read-out: Activity
K562 [5] = experiment: Growth inhibition of human K562 cells assessed as cell growth at 10 uM after 48 hrs by sulforhodamine B assay; settings: K562, 48 h, read-out: Activity
MDA-MB-468 [6] = experiment: Growth inhibition of human MDA-MB-468 cells after 48 hrs by sulforhodamine B assay; settings: MDA-MB-468, 48 h
How it was run: (§1)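 NCI 60-cell-line panel. Cells were grown in medium with 5% fetal calf serum and 2 mM L-glutamine, then preincubated 24 h in plates. Compounds were added from DMSO at five 10-fold concentrations from 100 to 0.01 µM and left on cells continuously for 48 h. Cell growth was read by sulforhodamine B protein stain. GI50 is the concentration that halves net protein increase relative to control cells.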

DU-145 [7] = experiment: Growth inhibition of human DU145 cells after 48 hrs by sulforhodamine B assay; settings: DU-145, 48 h
How it was run: (§2)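 NCI 60-cell-line panel grown in RPMI-type medium with 5% fetal calf serum and 2 mM L-glutamine. Cells preincubated 24 h, then exposed continuously for 48 h to compound in DMSO at 10^-4 to 10^-8 M (five 10-fold levels). Growth read by SRB protein stain. GI50 is the concentration giving a 50% reduction in net protein increase relative to control cells.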

SN12C = experiment: Growth inhibition of human SN12C cells after 48 hrs by sulforhodamine B assay
How it was run: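 Part of the NCI 60-cell-line panel. Cells were grown in 1640 medium with 5% fetal calf serum and 2 mM L-glutamine, then preincubated 24 h before compound was added. Compounds in DMSO were tested at five concentrations (100, 10, 1, 0.1, 0.01 µM) with 48 h continuous exposure. Read-out was SRB protein staining; GI50 is the concentration halving the net protein increase versus control.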

M14 = experiment: Growth inhibition of human M14 cells after 48 hrs by sulforhodamine B assay; settings: M14, 48 h; how it was run: as §2
U-251 = experiment: Growth inhibition of human U251 cells after 48 hrs by sulforhodamine B assay; settings: U-251, 48 h
How it was run: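 NCI 60-line panel. Cells were grown in medium with 5% fetal calf serum and 2 mM L-glutamine and preincubated 24 h in plates. Compound in DMSO was added at 10^-4 to 10^-8 M (five 10-fold levels), with continuous exposure for 48 h. Growth was read by SRB protein staining. GI50 is the concentration giving 50% reduction in net protein increase versus control cells.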

LOX IMVI = experiment: Growth inhibition of human LOXIMVI cells after 48 hrs by sulforhodamine B assay; how it was run: as §2
SNB-19 = experiment: Growth inhibition of human SNB19 cells after 48 hrs by sulforhodamine B assay; settings: SNB-19, 48 h; how it was run: as §1
HCT-116 = experiment: Growth inhibition of human HCT116 cells after 48 hrs by sulforhodamine B assay; settings: HCT-116, 48 h; how it was run: as §2
COLO 205 [8] = experiment: Growth inhibition of human COLO205 cells after 48 hrs by sulforhodamine B assay; settings: COLO 205, 48 h; how it was run: as §2
[9] = Growth inhibition of human HCC2998 cells after 48 hrs by sulforhodamine B assay; settings: HCC 2998, 48 h; how it was run: as §2
NCI-H460 = experiment: Growth inhibition of human NCI-H460 cells after 48 hrs by sulforhodamine B assay; settings: NCI-H460, 48 h; how it was run: as §1
HOP-62 = experiment: Growth inhibition of human HOP62 cells after 48 hrs by sulforhodamine B assay; settings: HOP-62, 48 h; how it was run: as §2
HOP-92 = experiment: Growth inhibition of human HOP92 cells after 48 hrs by sulforhodamine B assay; settings: HOP-92, 48 h; how it was run: as §2
RPMI-8226 = experiment: Growth inhibition of human RPMI8226 cells after 48 hrs by sulforhodamine B assay; settings: RPMI-8226, 48 h; how it was run: as §1
MOLT-4 = experiment: Growth inhibition of human MOLT4 cells after 48 hrs by sulforhodamine B assay; settings: MOLT-4, 48 h; how it was run: as §1
K562 [10] = experiment: Growth inhibition of human K562 cells after 48 hrs by sulforhodamine B assay; settings: K562, 48 h; how it was run: as §2
[11] = read-out: LC50 (the source's name)

For `Cc1ccc(C2=NN(c3ccc(S(C)(=O)=O)cc3)C(=O)CC2)cc1`, the inhibition in vivo at 50 µmol/kg (Rattus norvegicus) was 46.7%, the growth at 10 µM (MDA-MB-468 [1]) was 23.9% and the growth at 10 µM (DU-145 [2]) was 6.77%. It also gave a growth at 10 µM [3] of 6.72%, a growth at 10 µM (OVCAR-3) of -14.7% and a growth at 10 µM (Malme-3M) of 45.5%. It also gave a growth at 10 µM (SNB-75) of 8.1%, a growth at 10 µM (KM12) of 35% and a growth at 10 µM (HT-29) of 11.1%. It also gave a growth at 10 µM (COLO 205 [4]) of 4.23%, a growth at 10 µM (K562 [5]) of 11.7% and a GI50 (MDA-MB-468 [6]) of 1230 nM. The LC50 (concentration killing 50% of cells) (MDA-MB-468 [6]) was > 100000 nM, the TGI (MDA-MB-468 [6]) was 4860 nM and the GI50 (DU-145 [7]) was 2910 nM. The TGI (DU-145 [7]) was > 100000 nM, the CC50 (DU-145 [7]; [11]) was > 100000 nM and the LC50 (SN12C) was > 100000 nM. The GI50 (M14) was 380 nM, the TGI (M14) was > 100000 nM and the CC50 (M14; [11]) was > 100000 nM. The GI50 (U-251) was 450 nM, the TGI (U-251) was > 100000 nM and the CC50 (U-251; [11]) was > 100000 nM. The GI50 (LOX IMVI) was 740 nM, the TGI (LOX IMVI) was > 100000 nM and the CC50 (LOX IMVI; [11]) was > 100000 nM. For the same molecule, the GI50 (SNB-19) was 1250 nM, the TGI (SNB-19) was > 100000 nM and the CC50 (SNB-19; [11]) was > 100000 nM. The GI50 (HCT-116) was 410 nM, the LC50 (concentration killing 50% of cells) (HCT-116) was > 100000 nM and the TGI (HCT-116) was > 100000 nM. The GI50 (COLO 205 [8]) was 520 nM, the TGI (COLO 205 [8]) was 6070 nM and the CC50 (COLO 205 [8]; [11]) was > 100000 nM. For the same molecule, the GI50 [9] was 2750 nM, the TGI [9] was > 100000 nM and the CC50 [9, 11] was > 100000 nM. For the same molecule, the GI50 (NCI-H460) was 380 nM, the TGI (NCI-H460) was > 100000 nM and the CC50 (NCI-H460; [11]) was > 100000 nM. For the same molecule, the GI50 (HOP-62) was 1300 nM, the TGI (HOP-62) was > 100000 nM and the CC50 (HOP-62; [11]) was > 100000 nM. The GI50 (HOP-92) was 420 nM, the TGI (HOP-92) was 8300 nM and the CC50 (HOP-92; [11]) was > 100000 nM. The GI50 (RPMI-8226) was 2780 nM, the TGI (RPMI-8226) was > 100000 nM and the CC50 (RPMI-8226; [11]) was > 100000 nM. The GI50 (MOLT-4) was 860 nM, the LC50 (MOLT-4) was > 100000 nM and the TGI (MOLT-4) was > 100000 nM. For the same molecule, the GI50 (K562 [10]) was 370 nM, the TGI (K562 [10]) was > 100000 nM and the CC50 (K562 [10]; [11]) was > 100000 nM.
`O=c1[nH]cc(F)c(=O)[nH]1` [FLUOROURACIL] showed a GI50 (DU-145 [7]) of 360 nM, a GI50 (SN12C) of 490 nM and a GI50 (M14) of 980 nM. It also gave a GI50 (U-251) of 900 nM, a GI50 (LOX IMVI) of 240 nM and a GI50 (SNB-19) of 3810 nM. The GI50 (HCT-116) was 220 nM, the GI50 (COLO 205 [8]) was 150 nM and the GI50 [9] was 50 nM. The GI50 (NCI-H460) was 50 nM, the GI50 (HOP-62) was 390 nM and the GI50 (HOP-92) was 77900 nM. For the same molecule, the GI50 (RPMI-8226) was 40 nM, the GI50 (MOLT-4) was 350 nM and the GI50 (K562 [10]) was 3580 nM.
